From ChEMBL document CHEMBL1629599, “A small-molecule screen identifies the antipsychotic drug pimozide as an inhibitor of Listeria monocytogenes infection” (2009)
Activity calls are given as the source filed them. The calls are words filed in the database; no cut-off is given here.

How the values were obtained:
Listeria monocytogenes [1] = test: Antimicrobial activity against Listeria monocytogenes DH-L1252 infected in murine bone marrow macrophages assessed as decrease in GFP reporter gene expression at 18.1 uM after 15 hrs; type: functional, organism-based
Method in brief: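 Primary BALB/c bone marrow macrophages (differentiated 6 days with L929 supernatant) are treated with 18.1 µM compound or DMSO, then infected with GFP-expressing 10403S (DH-L1252) at MOI 1:2. Extracellular bacteria are killed with 5 µg/ml gentamicin after 1 h. At 15 h post-infection, cells are fixed with paraformaldehyde and Hoechst-stained, and GFP is imaged by automated microscopy. Three independent infections in duplicate.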

Listeria monocytogenes [2] = test: Antimicrobial activity against Listeria monocytogenes DH-L1252 infected in murine bone marrow macrophages assessed as decrease in growth rate at 18.1 uM after 6 hrs; type: functional, organism-based
Listeria monocytogenes [3] = test: Antimicrobial activity against Listeria monocytogenes DH-L1252 infected in murine bone marrow macrophages assessed as log reduction in intracellular bacterial count upto 10 hrs; type: functional
Method in brief: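 BALB/c bone-marrow macrophages were seeded at 4 × 10^5/well 24 h ahead and pretreated 2 h with 18.1 µM drug or DMSO. They were infected at MOI 1:2 in antibiotic-free medium with washed Listeria grown 14–16 h in BHI at 30°C without shaking, with drug present throughout. At 1 h, 5 µg/ml gentamicin was added. At each time point cells were lysed in 0.1% Triton X-100 and CFU counted on LB agar, in triplicate.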

Listeria monocytogenes [4] = test: Antimicrobial activity against Listeria monocytogenes DH-L1252 infected in murine bone marrow macrophages assessed as intracellular bacterial replication upto 10 hrs; type: functional, organism-based
Method in brief: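 BALB/c bone marrow macrophages (4 × 10^5/well) are pretreated 2 h with 18.1 µM compound or DMSO, then infected with washed wild-type 10403S at MOI 1:2 in the presence of compound. At 1 h, medium with 5 µg/ml gentamicin plus compound is added. At set times, cells are lysed in 0.1% Triton X-100 and lysates plated on LB agar for CFU. Triplicates.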

Listeria monocytogenes [5] = test: Inhibition of internalization of Listeria monocytogenes 10403S into murine bone marrow macrophages pretreated at 2.5 to 20 uM for 2 hrs; type: functional
Method in brief: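 Bone marrow macrophages are pretreated 2 h with twofold compound dilutions, then infected with wild-type 10403S at MOI 10:1. Extracellular bacteria are killed with 50 µg/ml gentamicin at 30 min. At 90 min, cells are lysed and intracellular CFU enumerated. Three experiments in triplicate, fitted by linear regression.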

Listeria monocytogenes [6] = test: Inhibition of internalization of Listeria monocytogenes 10403S into murine J774 cells pretreated at 18.1 uM for 2 hrs; type: functional
Method in brief: (§1)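 J774 or RAW 264.7 cells (4 × 10^5/well) are pretreated 2 h with 18.1 µM compound or DMSO, then infected with washed wild-type 10403S at MOI 10:1 with compound. At 30 min, medium with 50 µg/ml gentamicin plus compound is added. At 90 min, cells are lysed in 0.1% Triton X-100 and intracellular CFU plated on LB agar. Triplicates.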

Listeria monocytogenes [7] = test: Inhibition of internalization of Listeria monocytogenes 10403S into murine Raw 264.7 cells pretreated at 18.1 uM for 2 hrs; type: functional; details: RAW264.7; method in brief: as §1
Bacillus subtilis = test: Inhibition of internalization of Bacillus subtilis into murine murine bone marrow macrophages pretreated at 18.1 uM for 2 hrs; type: functional
Method in brief: (§2)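 Gentamicin protection assay: bone marrow macrophages (4 × 10^5/well) pretreated 2 h with 18.1 µM compound or DMSO, then infected with B. subtilis 3610 (MOI 1.5:1), Salmonella Typhimurium IR715 (MOI 20:1) or E. coli K12 MM294 (MOI 20:1), all grown in LB at 37°C. After 30 min, 50 µg/ml gentamicin plus compound added; lysed at 90 min; CFU on LB agar; triplicates.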

Salmonella typhimurium = test: Inhibition of internalization of Salmonella enterica serovar Typhimurium into murine murine bone marrow macrophages pretreated at 18.1 uM for 2 hrs; type: functional, Salmonella enterica subsp. enterica serovar Typhimurium; method in brief: as §2
Escherichia coli = test: Inhibition of internalization of Escherichia coli K-12 into murine murine bone marrow macrophages pretreated at 18.1 uM for 2 hrs; type: functional; method in brief: as §2
Listeria monocytogenes [8] = test: Inhibition of internalization of Listeria monocytogenes DH-L1252 into murine bone marrow macrophages assessed as reduction in vacuolar escape of bacteria using phalloidin staining; type: functional
Method in brief: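 Bone marrow macrophages on coverslips are treated 2 h with 18.1 µM compound or DMSO, then infected 30 min at MOI 10:1 with GFP 10403S grown to OD600 ~0.5 at 37°C. Gentamicin (50 µg/ml) plus compound is added. At 90 min, cells are fixed and stained with Texas Red-phalloidin and Hoechst. At least 100 bacteria per coverslip are scored as percent F-actin-associated.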

Listeria monocytogenes [9] = test: Antimicrobial activity against Listeria monocytogenes 10403S infected in L2 cells assessed as intracellular bacterial replication; type: functional, cell-based
Method in brief: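 L2 fibroblasts (2 × 10^5/well, seeded 24 h before) are pretreated 2 h with 18.1 µM compound or DMSO. They are then infected with washed wild-type 10403S grown 14–16 h at 30°C in BHI, in antibiotic-free medium with compound. At 1 h, medium with 50 µg/ml gentamicin plus compound is added. At set times, cells are lysed in 0.1% Triton X-100 and lysates plated on LB agar for CFU. Triplicates.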

Listeria monocytogenes [10] = test: Antimicrobial activity against Listeria monocytogenes 10403S infected in L2 cells assessed as decrease in number of plaque formation at 18.1 uM after 1 hr; type: functional, cell-based
Listeria monocytogenes [11] = test: Antimicrobial activity against Listeria monocytogenes 10403S infected in L2 cells assessed as decrease in plaque size at 18.1 uM after 1 hr; type: functional; details: L2, 1 h
Method in brief: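 Wild-type L. monocytogenes grown 14–16 h, PBS-washed, infects L2 fibroblast monolayers (2 × 10^6 cells/well, seeded 24 h before) at MOI 1:5 after 2 h compound or DMSO pretreatment. At 1 h, wash and add agarose overlay with 30 µg/ml gentamicin plus 18.1 µM compound. Neutral red overlay added at 72 h. Plates scanned at 96 h; diameters of 10 plaques per well expressed as percent of DMSO; three independent experiments.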

Listeria monocytogenes [12] = test: Inhibition of Listeria monocytogenes 10403S entry into murine bone marrow macrophages at 18.1 uM after 30 mins in calcium-free medium; type: functional; details: 0.5 h
Method in brief: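 Bone marrow macrophages are preincubated 30 min in calcium-free buffer (NaCl, KCl, MgCl2, 0.1 mM EGTA, glucose, HEPES, pH 7.35) with 18.1 µM compound or DMSO. They are then infected with wild-type 10403S for 15 min. Calcium-free medium with 50 µg/ml gentamicin plus compound is added. At 45 min, cells are lysed and intracellular CFU plated on LB agar. Triplicates.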

O=c1[nH]c2ccccc2n1C1CCN(CCCC(c2ccc(F)cc2)c2ccc(F)cc2)CC1 [PIMOZIDE]
Activity (Listeria monocytogenes [1]): Active
Activity (Listeria monocytogenes [2]): inactive
FC (Listeria monocytogenes [3]): 1
Activity (Listeria monocytogenes [4]): inactive
inhibition (Listeria monocytogenes [5]): Dose-dependent effect
inhibition at 18.1 µM (Listeria monocytogenes [6]): 75%
inhibition at 18.1 µM (Listeria monocytogenes [7]): 95%
inhibition at 18.1 µM (Bacillus subtilis): 73%
inhibition at 18.1 µM (Salmonella typhimurium): 64%
inhibition at 18.1 µM (Escherichia coli): 60%
inhibition (INH) (Listeria monocytogenes [8]): 26.3%
Activity (Listeria monocytogenes [9]): inactive
inhibition (Listeria monocytogenes [10]): Active
inhibition at 18.1 µM (Listeria monocytogenes [11]): 47.1%
inhibition at 18.1 µM (Listeria monocytogenes [12]): 95%
